The term IC50 denotes the concentration that gives 50% inhibition.

Data on two molecules can be found in ChEMBL document CHEMBL4000155, “Synthesis and Antileukemic Activities of Piperlongumine and HDAC Inhibitor Hybrids against Acute Myeloid Leukemia Cells” (J Med Chem, 2016).

Activity calls are given as the source filed them. The rule behind the calls is not given here.

A short description of series [1]: Chemical stability of the compound in pH 7.4 phosphate buffer at 50 uM incubated up to 4 hrs in presence of GSH by HPLC analysis. The conditions noted are these: pH 7.4, 4 h. In kind it is physicochemical. In short, it runs like this:
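Compound at 50 μM incubated with or without 5 mM GSH in phosphate buffer pH 7.4 at 37 °C for up to 4 h. Mixtures analysed by HPLC with water/0.1% formic acid/10% methanol versus 0.1% formic acid in acetonitrile, 0.5 mL/min, 10–80% B gradient over 18 min.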

Series [2] has as its system U-937. Briefly: Induction of apoptosis in p53 null human U937 cells at 0.25 uM after 24 hrs by annexin V-FITC/PI staining based flow cytometry. In kind it is functional. The gist of the method: (§1)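 Cells treated 24 h, single agents or SAHA+PL at 1:1 (each drug at the stated concentration). Annexin V-FITC/PI kit staining, then flow cytometry, reported as % Annexin V+ cells. Three independent experiments in triplicate, with data from one representative experiment. DMSO <0.1% vehicle control.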
In general terms: Flow cytometry measures light scatter and fluorescence of single cells or particles in a stream.

Series [3] has as its system MDA-MB-231. Briefly: Antiproliferative activity against human MDA-MB-231 cells after 24 hrs by MTT assay. The conditions noted are these: MDA-MB-231, 24 h. In kind it is functional, cell-based.
Series [4] has as its system U-937. Briefly: Induction of apoptosis in p53 null human U937 cells at 1 uM after 24 hrs by annexin V-FITC/PI staining based flow cytometry. In kind it is functional. The gist of the method: as §1
Series [5] concerns U-937. Briefly: Induction of apoptosis in p53 null human U937 cells at 4 uM after 24 hrs by annexin V-FITC/PI staining based flow cytometry. In kind it is functional. The gist of the method: (§2)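 Human U937 AML cells (p53 null) in RPMI 1640 with 10% FBS, 2 mM L-glutamine, penicillin/streptomycin, 37 °C, 5% CO2. Exposed 24 h to compound alone or with SAHA; vehicle DMSO < 0.1% v/v. Annexin V-FITC/PI staining and flow cytometry, reported as % Annexin V+ cells. Three independent experiments in triplicate; one representative shown. EC50 taken as concentration giving 50% Annexin V+ cells versus vehicle.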

In series [6] the test system is U-937. In words: Induction of apoptosis in p53 null human U937 cells at 2 uM after 24 hrs in presence of SAHA by annexin V-FITC/PI staining based flow cytometry. In kind it is functional. In short, it runs like this: as §2
For series [7], the target named is T1, Protein deacetylase HDAC6 (Homo sapiens) (UniProt Q9UBN7).
T1 sequence (whole entry): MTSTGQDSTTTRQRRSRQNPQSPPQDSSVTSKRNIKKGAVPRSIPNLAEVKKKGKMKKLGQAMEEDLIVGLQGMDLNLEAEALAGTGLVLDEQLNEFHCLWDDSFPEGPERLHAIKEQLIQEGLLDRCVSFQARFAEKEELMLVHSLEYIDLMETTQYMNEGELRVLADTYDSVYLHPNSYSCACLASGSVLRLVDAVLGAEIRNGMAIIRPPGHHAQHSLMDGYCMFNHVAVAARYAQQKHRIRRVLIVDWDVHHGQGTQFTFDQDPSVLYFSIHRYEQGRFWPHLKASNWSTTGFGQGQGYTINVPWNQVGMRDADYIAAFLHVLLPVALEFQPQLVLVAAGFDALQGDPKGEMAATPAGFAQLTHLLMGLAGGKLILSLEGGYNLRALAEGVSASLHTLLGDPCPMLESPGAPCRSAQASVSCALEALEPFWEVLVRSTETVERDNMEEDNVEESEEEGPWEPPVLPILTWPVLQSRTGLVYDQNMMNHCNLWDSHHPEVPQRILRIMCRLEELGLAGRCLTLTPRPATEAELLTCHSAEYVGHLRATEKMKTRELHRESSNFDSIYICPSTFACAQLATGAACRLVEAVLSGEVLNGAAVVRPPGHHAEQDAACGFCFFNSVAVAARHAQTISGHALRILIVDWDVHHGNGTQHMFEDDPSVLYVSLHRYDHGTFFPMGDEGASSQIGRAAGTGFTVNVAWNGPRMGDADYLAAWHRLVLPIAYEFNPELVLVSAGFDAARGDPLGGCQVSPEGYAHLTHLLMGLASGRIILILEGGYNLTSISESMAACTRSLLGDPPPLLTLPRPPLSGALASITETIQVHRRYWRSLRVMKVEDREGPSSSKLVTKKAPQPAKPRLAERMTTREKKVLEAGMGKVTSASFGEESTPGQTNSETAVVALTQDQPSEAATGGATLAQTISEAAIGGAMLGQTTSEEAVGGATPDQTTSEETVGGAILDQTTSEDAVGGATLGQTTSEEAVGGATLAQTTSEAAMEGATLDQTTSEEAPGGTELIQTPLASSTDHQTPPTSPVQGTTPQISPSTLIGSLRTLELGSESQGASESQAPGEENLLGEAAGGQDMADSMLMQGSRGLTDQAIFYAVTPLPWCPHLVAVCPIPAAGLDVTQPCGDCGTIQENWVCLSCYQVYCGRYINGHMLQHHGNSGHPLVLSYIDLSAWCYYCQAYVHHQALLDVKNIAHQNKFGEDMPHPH
In words: Effect on SAHA-induced HDAC6 inhibition in p53 null human U937 cells assessed as hyper acetylation of alpha tubulin at 1 uM after 4 hrs by Western blot analysis. In kind it is cell-based. The gist of the method: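 U937 cells treated at 1 μM for 4 h. Whole-cell lysates run on SDS-PAGE, transferred to PVDF and immunoblotted for acetyl-histone H4, histone H4, acetyl-α-tubulin and β-actin.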

Series [8] can be described thus: Antiproliferative activity against human CMY cells after 72 hrs in presence of SAHA by MTT assay. In kind it is functional, cell-based. The gist of the method: (§3)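 AML cell lines grown in RPMI 1640 with 10% FBS (20% for MOLM-13), 2 mM L-glutamine and penicillin/streptomycin at 37 °C, 5% CO2. Ara-C-resistant HL-60 and CMK sublines came from stepwise cytarabine selection and were kept in 600 nM or 300 nM cytarabine respectively. Cells were treated 72 h. MTT 0.05 mg/mL, 3 h at 37 °C, DMSO solubilization, absorbance at 570 nm. IC50 given ± SEM.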
For orientation: Tetrazolium assays rely on reduction of a dye to a coloured formazan, in cell work by metabolically active cells.

In series [9] the test system is U-937. Briefly: Effect on SAHA-induced apoptosis in p53 null human U937 cells assessed as increase in Bim EL expression level by measuring ratio of Bim EL to beta-actin level at 2 uM after 24 hrs by Western blot analysis relative to control. In kind it is functional. The gist of the method:
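U937 cells treated 24 h, alone or PL+SAHA. Whole-cell lysates (protease/phosphatase inhibitors) immunoblotted for γH2AX, CHK1, RAD51, Bim and XIAP. Band densitometry normalised to β-actin, then expressed as fold change relative to the untreated control.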
Background: In western blotting, separated proteins are transferred to a membrane and probed.

The test system of series [10] is U-937. Briefly: Induction of apoptosis in p53 null human U937 cells at 2 uM preincubated with NAC for 3 hrs followed by compound addition measured after 24 hrs in presence of SAHA by annexin V-FITC/PI staining based flow cytometry. In kind it is functional, cell-based. In short, it runs like this:
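U937 cells preincubated 3 h with 3 mM NAC or vehicle and washed with PBS to remove excess NAC. Then drug alone or with SAHA for 24 h. Apoptosis scored as % Annexin V+ by Annexin V-FITC/PI flow cytometry; vehicle DMSO < 0.1% v/v.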

The subject of series [11] is CMK. In words: Antiproliferative activity against Ara-C resistant human CMK cells after 72 hrs in presence of SAHA by MTT assay. In kind it is functional, cell-based. In short, it runs like this:
as §3

For series [12], the system named is MOLM-13. In words: Induction of apoptosis in human MOLM13 cells harboring wild type p53/FLT3-ITD mutant at 4 uM after 24 hrs in presence of SAHA by annexin V-FITC/PI staining based flow cytometry. In kind it is functional. In short, it runs like this:
as §1

As for `COc1cc(/C=C/C(=O)N2CCC=CC2=O)cc(OC)c1OCCCCCCC(=O)NO`, the Stability result in series [1] was “Stable”. For the same molecule, in series [2], the outcome was inactive. In [3], this molecule came in with an IC50 of 382 nM. For the same molecule, the Activity is on record as 13.7% in series [4] and 88.5% in [5].

For the molecule `COc1cc(/C=C/C(=O)N2CCC=CC2=O)cc(OC)c1OC` [PIPLARTINE], the Activity in series [6] is 62.5%; in [12], 77.5%. Moreover, the outcome in series [7] and in [10] was inactive. Moreover, the figures for the 50% inhibitory concentration (IC50) in series [8] and in series [11] were 442 nM and 422 nM, respectively. For the same molecule, the Ratio in [9] is reported as 1.8.
